In ChEMBL document CHEMBL5260840 (J Med Chem, 2019):
The source made the active and inactive calls. No cut-off for these calls is given here.

Key:
[1] = target: T1, von Hippel-Lindau disease tumor suppressor/Bromodomain-containing protein 9 (Homo sapiens) (UniProt Q9H8M2+P40337); experiment: PROTAC activity at VHL/BRD9 in human Ri-1 cells assessed as BRD9 protein degradation in the presence of MG132 by Western blot analysis; assay type: cell-based
Summary of the method: (§1)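 Ri-1 cells exposed to compound for the stated time before harvest; BRD9, BRD7 and β-actin measured by Western blot, band intensities quantified and set against DMSO-treated control.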

[2] = target: T2, von Hippel-Lindau disease tumor suppressor/Bromodomain-containing protein 7 (Homo sapiens) (UniProt Q9NPI1+P40337); experiment: PROTAC activity at VHL/BRD7 in human Ri-1 cells assessed as BRD7 protein degradation in the presence of MLN4924 by Western blot analysis; assay type: cell-based
T2 sequence (P40337 whole entry, looked up): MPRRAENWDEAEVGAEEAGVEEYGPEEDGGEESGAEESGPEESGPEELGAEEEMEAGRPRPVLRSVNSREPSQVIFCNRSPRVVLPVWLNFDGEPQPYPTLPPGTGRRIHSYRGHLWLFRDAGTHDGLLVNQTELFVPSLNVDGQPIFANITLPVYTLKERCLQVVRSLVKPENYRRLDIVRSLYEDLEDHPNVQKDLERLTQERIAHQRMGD
T2 sequence (Q9NPI1 whole entry, looked up): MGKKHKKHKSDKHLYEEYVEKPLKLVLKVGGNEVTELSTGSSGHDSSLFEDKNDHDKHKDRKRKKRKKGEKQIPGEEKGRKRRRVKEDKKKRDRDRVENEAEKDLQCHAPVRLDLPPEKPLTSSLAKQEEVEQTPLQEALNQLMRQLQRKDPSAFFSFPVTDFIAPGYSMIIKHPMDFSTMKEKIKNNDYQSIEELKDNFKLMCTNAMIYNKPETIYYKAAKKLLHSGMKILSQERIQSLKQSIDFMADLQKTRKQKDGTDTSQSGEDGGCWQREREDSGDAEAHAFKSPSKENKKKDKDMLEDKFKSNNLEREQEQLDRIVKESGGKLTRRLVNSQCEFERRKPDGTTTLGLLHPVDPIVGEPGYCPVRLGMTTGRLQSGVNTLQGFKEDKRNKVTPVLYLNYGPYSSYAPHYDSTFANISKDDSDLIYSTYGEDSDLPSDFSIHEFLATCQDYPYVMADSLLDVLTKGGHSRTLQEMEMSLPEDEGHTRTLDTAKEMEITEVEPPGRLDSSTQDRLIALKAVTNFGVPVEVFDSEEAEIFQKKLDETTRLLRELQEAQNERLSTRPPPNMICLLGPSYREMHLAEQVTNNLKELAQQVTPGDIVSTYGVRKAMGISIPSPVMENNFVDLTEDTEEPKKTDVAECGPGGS

[3] = Kinetic aqueous solubility of the compound by laser nephelometry; assay type: physicochemical; conditions: read-out: Kinetic_solubility
Summary of the method: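 Laser nephelometry. DMSO stocks serially diluted from 10 mM to 0.5 mM, then mixed into water to give final 250–12 µM with 2.5% final DMSO. Triplicate aliquots read immediately.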

[4] = Stability in mouse plasma at 10 uM measured upto 180 mins by UPLC-MS/MS analysis; assay type: ADME, cell-free; conditions: 3 h
[5] = Stability in human plasma at 10 uM measured upto 180 mins by UPLC-MS/MS analysis; assay type: ADME, cell-free; conditions: 3 h
[6] = Stability in human liver microsomes at 0.5 uM measured upto 30 mins in the presence of NADPH; assay type: ADME, Microsome; conditions: 0.5 h
[7] = Stability in CD-1 mouse liver microsomes at 0.5 uM measured upto 30 mins in the presence of NADPH; assay type: ADME, Microsome; conditions: 0.5 h
[8] = target: T2, von Hippel-Lindau disease tumor suppressor/Bromodomain-containing protein 7 (Homo sapiens); experiment: PROTAC activity at VHL/BRD7 in human Ri-1 cells assessed as BRD7 protein degradation at 100 nM incubated for 4 hrs by MS proteomics analysis; assay type: cell-based
[9] = target: T1, von Hippel-Lindau disease tumor suppressor/Bromodomain-containing protein 9 (Homo sapiens); experiment: PROTAC activity at VHL/BRD9 in human Ri-1 cells assessed as BRD9 protein degradation at 100 nM incubated for 4 hrs by MS proteomics analysis; assay type: cell-based
Summary of the method: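 RI-1 cells treated in triplicate with compound (100 nM) or DMSO for 4 h; whole-cell proteome quantified by MS (6273 proteins), fold change versus control with t-test P-values.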

[10] = test system: EOL1; experiment: Antiproliferative activity against human EOL1 cells assessed as inhibition of cell growth incubated for 7 days by CellTiterGlo assay; assay type: functional, cell-based; conditions: EOL1, 168 h
[11] = target: T2, von Hippel-Lindau disease tumor suppressor/Bromodomain-containing protein 7 (Homo sapiens); experiment: PROTAC activity at VHL/BRD7 in human Ri-1 cells assessed as BRD7 protein degradation at 100 nM pre-incubated for 30 mins with VH298 followed by compound addition and measured after 4 hrs by Western blot analysis; assay type: cell-based
[12] = target: T1, von Hippel-Lindau disease tumor suppressor/Bromodomain-containing protein 9 (Homo sapiens); experiment: PROTAC activity at VHL/BRD9 in human Ri-1 cells assessed as BRD9 protein degradation in the presence of MLN4924 by Western blot analysis; assay type: cell-based; summary of the method: as §1
[13] = target: T2, von Hippel-Lindau disease tumor suppressor/Bromodomain-containing protein 7 (Homo sapiens); experiment: PROTAC activity at VHL/BRD7 in human Ri-1 cells assessed as remaining BRD7 protein level at 10 nM incubated for 24 hrs by Western blot analysis relative to control; assay type: cell-based
[14] = target: T2, von Hippel-Lindau disease tumor suppressor/Bromodomain-containing protein 7 (Homo sapiens); experiment: PROTAC activity at VHL/BRD7 in human Ri-1 cells assessed as remaining BRD7 protein level at 10 nM incubated for 4 hrs by Western blot analysis relative to control; assay type: cell-based
[15] = target: T2, von Hippel-Lindau disease tumor suppressor/Bromodomain-containing protein 7 (Homo sapiens); experiment: PROTAC activity at VHL/BRD7 in human Ri-1 cells assessed as remaining BRD7 protein level at 10 nM incubated for 1 hrs by Western blot analysis relative to control; assay type: cell-based
[16] = target: T1, von Hippel-Lindau disease tumor suppressor/Bromodomain-containing protein 9 (Homo sapiens); experiment: PROTAC activity at VHL/BRD9 in human Ri-1 cells assessed as remaining BRD9 protein level at 100 nM incubated for 48 hrs by Western blot analysis relative to control; assay type: cell-based; summary of the method: as §1
[17] = target: T1, von Hippel-Lindau disease tumor suppressor/Bromodomain-containing protein 9 (Homo sapiens); experiment: PROTAC activity at VHL/BRD9 in human Ri-1 cells assessed as remaining BRD9 protein level at 10 nM incubated for 48 hrs by Western blot analysis relative to control; assay type: cell-based; summary of the method: as §1
[18] = target: T1, von Hippel-Lindau disease tumor suppressor/Bromodomain-containing protein 9 (Homo sapiens); experiment: PROTAC activity at VHL/BRD9 in human Ri-1 cells assessed as remaining BRD9 protein level at 100 nM incubated for 24 hrs by Western blot analysis relative to control; assay type: cell-based; summary of the method: as §1
[19] = target: T1, von Hippel-Lindau disease tumor suppressor/Bromodomain-containing protein 9 (Homo sapiens); experiment: PROTAC activity at VHL/BRD9 in human Ri-1 cells assessed as remaining BRD9 protein level at 10 nM incubated for 4 hrs by Western blot analysis relative to control; assay type: cell-based; summary of the method: as §1
[20] = target: T1, von Hippel-Lindau disease tumor suppressor/Bromodomain-containing protein 9 (Homo sapiens); experiment: PROTAC activity at VHL/BRD9 in human Ri-1 cells assessed as remaining BRD9 protein level at 100 nM incubated for 4 hrs by Western blot analysis relative to control; assay type: cell-based; summary of the method: as §1
[21] = target: T1, von Hippel-Lindau disease tumor suppressor/Bromodomain-containing protein 9 (Homo sapiens); experiment: PROTAC activity at VHL/BRD9 in human Ri-1 cells assessed as remaining BRD9 protein level at 10 nM incubated for 24 hrs by Western blot analysis relative to control; assay type: cell-based; summary of the method: as §1
[22] = target: T1, von Hippel-Lindau disease tumor suppressor/Bromodomain-containing protein 9 (Homo sapiens); experiment: PROTAC activity at VHL/BRD9 in human Ri-1 cells assessed as remaining BRD9 protein level at 10 nM incubated for 30 mins by Western blot analysis relative to control; assay type: cell-based; summary of the method: as §1
[23] = target: T2, von Hippel-Lindau disease tumor suppressor/Bromodomain-containing protein 7 (Homo sapiens); experiment: PROTAC activity at VHL/BRD7 in human HeLa cells assessed as remaining BRD7 protein level at 1 uM incubated for 4 hrs by Western blot analysis relative to control; assay type: cell-based
[24] = target: T2, von Hippel-Lindau disease tumor suppressor/Bromodomain-containing protein 7 (Homo sapiens); experiment: PROTAC activity at VHL/BRD7 in human Ri-1 cells assessed as remaining BRD7 protein level at 1 uM incubated for 2 hrs by Western blot analysis relative to control; assay type: cell-based
[25] = target: T1, von Hippel-Lindau disease tumor suppressor/Bromodomain-containing protein 9 (Homo sapiens); experiment: PROTAC activity at VHL/BRD9 in human Ri-1 cells assessed as remaining BRD9 protein level at 10 nM incubated for 8 hrs by Western blot analysis relative to control; assay type: cell-based; summary of the method: as §1
[26] = target: T1, von Hippel-Lindau disease tumor suppressor/Bromodomain-containing protein 9 (Homo sapiens); experiment: PROTAC activity at VHL/BRD9 in human Ri-1 cells assessed as remaining BRD9 protein level at 10000 nM incubated for 2 hrs by Western blot analysis relative to control; assay type: cell-based; summary of the method: as §1
[27] = target: T2, von Hippel-Lindau disease tumor suppressor/Bromodomain-containing protein 7 (Homo sapiens); experiment: PROTAC activity at VHL/BRD7 in human Ri-1 cells assessed as remaining BRD7 protein level at 100 nM incubated for 8 hrs by Western blot analysis relative to control; assay type: cell-based; summary of the method: as §1
[28] = target: T2, von Hippel-Lindau disease tumor suppressor/Bromodomain-containing protein 7 (Homo sapiens); experiment: PROTAC activity at VHL/BRD7 in human Ri-1 cells assessed as remaining BRD7 protein level at 1 nM incubated for 8 hrs by Western blot analysis relative to control; assay type: cell-based
[29] = target: T2, von Hippel-Lindau disease tumor suppressor/Bromodomain-containing protein 7 (Homo sapiens); experiment: PROTAC activity at VHL/BRD7 in human Ri-1 cells assessed as remaining BRD7 protein level at 10000 nM incubated for 2 hrs by Western blot analysis relative to control; assay type: cell-based; summary of the method: as §1
[30] = target: T2, von Hippel-Lindau disease tumor suppressor/Bromodomain-containing protein 7 (Homo sapiens); experiment: PROTAC activity at VHL/BRD7 in human Ri-1 cells assessed as remaining BRD7 protein level at 100 nM incubated for 2 hrs by Western blot analysis relative to control; assay type: cell-based; summary of the method: as §1
[31] = target: T2, von Hippel-Lindau disease tumor suppressor/Bromodomain-containing protein 7 (Homo sapiens); experiment: PROTAC activity at VHL/BRD7 in human Ri-1 cells assessed as remaining BRD7 protein level at 10 nM incubated for 2 hrs by Western blot analysis relative to control; assay type: cell-based
[32] = target: T2, von Hippel-Lindau disease tumor suppressor/Bromodomain-containing protein 7 (Homo sapiens); experiment: PROTAC activity at VHL/BRD7 in human Ri-1 cells assessed as remaining BRD7 protein level at 1 nM incubated for 2 hrs by Western blot analysis relative to control; assay type: cell-based
[33] = target: T1, von Hippel-Lindau disease tumor suppressor/Bromodomain-containing protein 9 (Homo sapiens); experiment: PROTAC activity at VHL/BRD9 in human Ri-1 cells assessed as maximal degradation by Western blot analysis relative to control; assay type: cell-based; summary of the method: as §1
[34] = target: T2, von Hippel-Lindau disease tumor suppressor/Bromodomain-containing protein 7 (Homo sapiens); experiment: PROTAC activity at VHL/BRD7 in human Ri-1 cells assessed as maximal degradation by Western blot analysis relative to control; assay type: cell-based

T1 sequence (P40337 whole entry, looked up): as the sequence (P40337 whole entry, looked up) above
T1 sequence (Q9H8M2 whole entry, looked up): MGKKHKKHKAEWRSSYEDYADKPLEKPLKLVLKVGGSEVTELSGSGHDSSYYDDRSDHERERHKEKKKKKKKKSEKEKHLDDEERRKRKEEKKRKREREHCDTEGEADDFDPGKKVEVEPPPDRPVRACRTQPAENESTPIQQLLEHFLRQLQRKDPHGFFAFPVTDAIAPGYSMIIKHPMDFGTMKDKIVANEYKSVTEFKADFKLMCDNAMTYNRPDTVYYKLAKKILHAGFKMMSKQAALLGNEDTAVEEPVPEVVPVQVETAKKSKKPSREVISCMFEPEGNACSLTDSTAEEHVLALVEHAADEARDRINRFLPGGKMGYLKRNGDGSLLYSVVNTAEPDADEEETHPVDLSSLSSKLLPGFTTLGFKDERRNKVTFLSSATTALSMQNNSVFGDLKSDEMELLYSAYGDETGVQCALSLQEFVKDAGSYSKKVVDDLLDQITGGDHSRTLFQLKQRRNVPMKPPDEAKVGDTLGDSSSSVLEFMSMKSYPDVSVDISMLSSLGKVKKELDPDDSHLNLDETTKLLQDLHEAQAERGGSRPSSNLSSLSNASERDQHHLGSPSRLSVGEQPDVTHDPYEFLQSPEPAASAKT

## COc1cc(-c2cn(C)c(=O)c3cnccc23)cc(OC)c1CN1CCN(CCCCCOc2cc(-c3scnc3C)ccc2CNC(=O)[C@@H]2C[C@@H](O)CN2C(=O)[C@@H](NC(=O)C2(F)CC2)C(C)(C)C)CC1
[1]
  Activity: inactive
[2]
  Activity: inactive
[3]
  solubility kinetic: ≤ 100 µM
[4]
  Stability: Stable
[5]
  Stability: Stable
[6]
  Stability: Stable
[7]
  Stability: Stable
[8]
  Activity: Active
[9]
  Activity: Active
[10]
  IC50: 3.39 nM
[11]
  Activity: inactive
[12]
  Activity: inactive
[13]
  Activity: 38%
[14]
  Activity: 42%
[15]
  Activity: 70%
[16]
  Activity: 2%
[17]
  Activity: 2%
[18]
  Activity: 2%
[19]
  Activity: 31%
[20]
  Activity: 10%
[21]
  Activity: 17%
[22]
  Activity: 50%
[23]
  Activity: 10%
[24]
  Activity: 10%
[25]
  Activity: 14%
[26]
  Activity: 89%
[27]
  Activity: 5%
[28]
  Activity: 100%
[29]
  Activity: 75%
[30]
  Activity: 8%
[31]
  Activity: 52%
[32]
  Activity: 92%
[33]
  Emax: > 90%
[34]
  Emax: > 90%
